These results are taken from ChEMBL document CHEMBL2434850, “Synthesis and antibacterial activity of novel modified 5-O-mycaminose 14-membered ketolides” (2013).

≈ marks a conversion by molar mass, not a printed value.

Common to all, as to type: functional
Experiment [1] deals with Staphylococcus epidermidis. Briefly: Antibacterial activity against methicillin-sensitive Staphylococcus epidermidis 09-9 by broth microdilution method. In a few lines: (§1)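 Value is the minimum inhibitory concentration (MIC), determined by broth microdilution following CLSI recommendations. Strains ATCC 29213, 15 and 09-06 are methicillin-sensitive S. aureus; ATCC 12228 and 09-9 are methicillin-sensitive S. epidermidis.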
A general note: In broth dilution the organism is exposed to a series of concentrations in liquid medium.

Experiment [2] concerns Staphylococcus epidermidis. As to the kind of experiment: Antibacterial activity against methicillin-resistant Staphylococcus epidermidis 09-3 by broth microdilution method.
In experiment [3] the test system is Staphylococcus epidermidis. As to the kind of experiment: Antibacterial activity against methicillin-sensitive Staphylococcus epidermidis ATCC 12228 by broth microdilution method. In outline:
as §1

Experiment [4] has as its system Staphylococcus aureus. Briefly: Antibacterial activity against methicillin-resistant Staphylococcus aureus 09-13 by broth microdilution method. In outline:
(§2)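 MIC determined by broth microdilution following CLSI recommendations; strain is a methicillin-resistant S. aureus (MRSA).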

For experiment [5], the system named is Staphylococcus aureus. Briefly: Antibacterial activity against methicillin-sensitive Staphylococcus aureus 09-6 by broth microdilution method. In a few lines: as §1
The test system of experiment [6] is Staphylococcus aureus. Briefly: Antibacterial activity against methicillin-sensitive Staphylococcus aureus 15 by broth microdilution method. In outline: as §1
In experiment [7] the test system is Staphylococcus aureus. Briefly: Antibacterial activity against methicillin-resistant Staphylococcus aureus ATCC 33591 by broth microdilution method. In a few lines: as §2
The subject of experiment [8] is Staphylococcus aureus. Briefly: Antibacterial activity against methicillin-sensitive Staphylococcus aureus ATCC 29213 by broth microdilution method. In outline: as §1

As usually defined, the MIC is the lowest concentration found to suppress growth. Higher therefore signals a need for much substance. Take `CC[C@H]1OC(=O)[C@H](C)C(=O)[C@H](C)[C@@H](O[C@@H]2O[C@H](C)[C@@H](OC(=O)Nc3ccc(C(F)(F)F)cc3)[C@H](N(C)C)[C@H]2O)[C@@](C)(OC)C[C@@H](C)/C(=N\O)[C@H](C)[C@H]2OC(=O)O[C@@]21C`: the MIC is over 32 µg/mL in experiment [1]; over 32 µg/mL in experiment [2]; 32 µg/mL (≈ 38.5 µM) in experiment [3]; over 32 µg/mL in experiment [4]; over 32 µg/mL in experiment [5]; over 32 µg/mL in experiment [6]. For the same compound, the MIC in experiment [7] and in experiment [8] was over 32 µg/mL throughout.
As for `CC[C@H]1OC(=O)[C@H](C)C(=O)[C@H](C)[C@@H](O[C@@H]2O[C@H](C)[C@@H](OC(=O)NCCc3ccccc3)[C@H](N(C)C)[C@H]2O)[C@@](C)(OC)C[C@@H](C)/C(=N\O)[C@H](C)[C@H]2OC(=O)O[C@@]21C`, the MIC in experiment [1] is 2 µg/mL (≈ 2.53 µM); in experiment [2], over 32 µg/mL; in experiment [3], 0.5 µg/mL (≈ 0.631 µM); in experiment [4], over 32 µg/mL; in experiment [5], 1 µg/mL (≈ 1.26 µM); in experiment [6], 1 µg/mL (≈ 1.26 µM). Also, the values for the MIC in experiment [7] and in experiment [8] were over 32 µg/mL and 1 µg/mL (≈ 1.26 µM), respectively.
Consider `CC[C@H]1OC(=O)[C@H](C)C(=O)[C@H](C)[C@@H](O[C@@H]2O[C@H](C)[C@@H](OC(=O)NCCCl)[C@H](N(C)C)[C@H]2O)[C@@](C)(OC)C[C@@H](C)/C(=N\OC(=O)NCCCl)[C@H](C)[C@H]2OC(=O)O[C@@]21C`, for which the MIC in experiment [1], in experiment [2], in experiment [3], in experiment [4], in experiment [5] and in experiment [6] was over 32 µg/mL in each case. In addition, the MIC in experiment [7] and in experiment [8] was over 32 µg/mL in each case.
Consider `CC[C@H]1OC(=O)[C@H](C)C(=O)[C@H](C)[C@@H](O[C@@H]2O[C@H](C)C[C@H](N(C)C)[C@H]2O)[C@](C)(OC)C[C@@H](C)C(=O)[C@H](C)[C@H]2N(CCCCn3cnc(-c4cccnc4)c3)C(=O)O[C@]12C` [TELITHROMYCIN], for which the minimum inhibitory concentration (MIC) in experiment [1] is 0.06 µg/mL (≈ 0.0739 µM); in experiment [2], 32 µg/mL (≈ 39.4 µM); in experiment [3] it was 0.06 µg/mL (≈ 0.0739 µM); in experiment [4], over 32 µg/mL; in experiment [5] it was 0.5 µg/mL (≈ 0.616 µM); in experiment [6], 2 µg/mL (≈ 2.46 µM). Also, the MIC is over 32 µg/mL in experiment [7] and 0.5 µg/mL (≈ 0.616 µM) in experiment [8].
Turning to `CC[C@H]1OC(=O)[C@H](C)C(=O)[C@H](C)[C@@H](O[C@@H]2O[C@H](C)[C@@H](O)[C@H](N(C)C)[C@H]2O)[C@@](C)(OC)C[C@@H](C)/C(=N\O)[C@H](C)[C@H]2OC(=O)O[C@@]21C`, the MIC in experiment [1] is 2 µg/mL (≈ 3.1 µM); in experiment [2], over 64 µg/mL; in experiment [3], 2 µg/mL (≈ 3.1 µM); in experiment [4] it was over 64 µg/mL; in experiment [5], 2 µg/mL (≈ 3.1 µM); in experiment [6] it was over 64 µg/mL. For the same compound, the values for the MIC in experiment [7] and in experiment [8] were over 64 µg/mL and 2 µg/mL (≈ 3.1 µM), respectively.
`CCCCCNC(=O)O/N=C1\[C@H](C)C[C@](C)(OC)[C@H](O[C@@H]2O[C@H](C)[C@@H](OC(=O)NCCCCC)[C@H](N(C)C)[C@H]2O)[C@@H](C)C(=O)[C@@H](C)C(=O)O[C@H](CC)[C@@]2(C)OC(=O)O[C@@H]2[C@H]1C`: the MIC in experiment [1], in experiment [2], in experiment [3], in experiment [4], in experiment [5] and in experiment [6] was over 64 µg/mL throughout. Also, the MIC in experiment [7] and in experiment [8] was over 64 µg/mL in each case.
On to `CC[C@H]1OC(=O)[C@H](C)C(=O)[C@H](C)[C@@H](O[C@@H]2O[C@H](C)[C@@H](OC(=O)NC3CCCCC3)[C@H](N(C)C)[C@H]2O)[C@@](C)(OC)C[C@@H](C)/C(=N\OC(=O)NC2CCCCC2)[C@H](C)[C@H]2OC(=O)O[C@@]21C`, for which the MIC in experiment [1] is over 32 µg/mL; in experiment [2] it was over 32 µg/mL; in experiment [3], 32 µg/mL (≈ 35.8 µM); in experiment [4], over 32 µg/mL; in experiment [5], over 32 µg/mL; in experiment [6] it was over 32 µg/mL. The MIC was over 32 µg/mL in experiment [7] and 32 µg/mL (≈ 35.8 µM) in experiment [8].
`CC[C@H]1OC(=O)[C@H](C)[C@@H](O[C@H]2C[C@@](C)(OC)[C@@H](O)[C@H](C)O2)[C@H](C)[C@@H](O[C@@H]2O[C@H](C)C[C@H](N(C)C)[C@H]2O)[C@](C)(OC)C[C@@H](C)C(=O)[C@H](C)[C@@H](O)[C@]1(C)O` [CLARITHROMYCIN]: the MIC in experiment [1] is 4 µg/mL (≈ 5.35 µM); in experiment [2], over 64 µg/mL; in experiment [3] it was 0.06 µg/mL (≈ 0.0802 µM); in experiment [4] it was over 64 µg/mL; in experiment [5], 0.06 µg/mL (≈ 0.0802 µM); in experiment [6], 0.5 µg/mL (≈ 0.668 µM). In addition, the MIC is over 64 µg/mL in experiment [7] and 0.06 µg/mL (≈ 0.0802 µM) in experiment [8].
For `CC[C@H]1OC(=O)[C@H](C)C(=O)[C@H](C)[C@@H](O[C@@H]2O[C@H](C)[C@@H](OC(=O)NCCc3ccccc3)[C@H](N(C)C)[C@H]2O)[C@@](C)(OC)C[C@@H](C)/C(=N\OC(=O)NCCc2ccccc2)[C@H](C)[C@H]2OC(=O)O[C@@]21C`, the MIC in experiment [1], in experiment [2], in experiment [3], in experiment [4], in experiment [5] and in experiment [6] was over 32 µg/mL throughout. Also, the MIC in experiment [7] and in experiment [8] was over 32 µg/mL in each case.
